High-throughput results deposited in PubChem by several laboratories.
SENP6 inh: inhibitors of human SENP6 protease; Q9GZR1; Recombinant SENP6 catalytic domain, aminoluciferin luminescence; inhibition, % at 10 µM; 330,000 tested, 1.8% active; AID 2599;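 active = inhibition above about 50% at the single tested dose, limit read from the data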;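 note: plate controls were DMSO wells with enzyme for no effect and DMSO wells lacking enzyme for full effect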
SENP8 block-1: inhibitors of human SENP8 protease; Q96LD8; recombinant SENP8, Nedd8 substrate fluorescence; inhibition, % at 20 µM; 360,000 tested, 0.64% active; in the data active = inhibition mostly above about 40%, no sharp cut-off; inactive = mostly below about 27%
Target sequence (Q96LD8 whole entry, looked up): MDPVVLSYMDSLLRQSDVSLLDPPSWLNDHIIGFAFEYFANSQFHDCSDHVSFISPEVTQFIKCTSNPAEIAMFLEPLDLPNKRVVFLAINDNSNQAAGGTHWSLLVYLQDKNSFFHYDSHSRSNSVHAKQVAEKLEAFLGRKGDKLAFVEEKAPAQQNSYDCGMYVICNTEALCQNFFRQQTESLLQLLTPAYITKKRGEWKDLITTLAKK
SENP8 block-2: blocks the human protease SENP8 | 330,000 tested, 1.2% active | inhibition, % at 10 µM | purified SENP8, Z-RLRGG-aminoluciferin cleavage, luminescence | Q96LD8 | AID 2540; in the data active = inhibition above about 50%
SENP7 block: SENP7 protease inhibition | Q9BQF6 | recombinant SENP7, Z-RLRGG-aminoluciferin luminescence, 40 min | inhibition, % at 5 µM | 330,000 tested, 1.5% active | AID 434973;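 active = inhibition above about 50% at the single test dose, limit read from the data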;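 note: plate controls were DMSO with enzyme for no effect and no enzyme buffer wells for full effect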
SENP1 inh: inhibitors of human SENP1 SUMO protease catalytic domain; 360,000 tested, 0.21% active; recombinant SENP1 catalytic domain, CyPet-SUMO1-YPet FRET cleavage; Q9P0U3; AID 624204; inhibition, % at 10 µM;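 active = inhibition at least 30% at 10 µM, raw YFP signal under a set limit, fluorescence ratio 0.5 to 1.5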;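 note: 0% = enzyme with DMSO and 100% = no enzyme wells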
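Material: hSENP1 catalytic domain, recombinant; medium: Tris pH 8 with BME, BSA, NP40 and catalase; compound: single concentration of 10 µM compound, 0.5% DMSO final; technique: FRET read of cyan and yellow fluorescence; timing: 50 min enzyme reaction, room temperature, light-protected; reagent: SFCypet-SUMO1-SFYpet substrate at 25 nM; control set: no-enzyme low, enzyme-DMSO high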
HSP90 refold inh: HSP90 refolding inhibition in rabbit reticulocyte lysate. luciferase refolding luminescence, 3 h. inhibition, % at 5.6 µM. 290,000 tested, 0.91% active. AID 1789;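 active = inhibition above the screen-wide mean plus 3 SD, computed separately per campaign, cut at about 16% in these data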;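 note: 0% = DMSO wells and 100% = 60 µM geldanamycin wells; inhibitors lower the luminescence because luciferase stays unfolded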
SENP8 confirm: human SENP8 inhibition, confirmed; shares compounds with SENP7 block; Recombinant SENP8, Z-RLRGG-aminoluciferin luminescence, 60 min; 6,200 tested, 40% active; AID 488912; inhibition, % at 12.5 µM;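 active = mean inhibition across replicates above about 50%, limit read from the data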
SENP6 conf: human SENP6 inhibition, confirmed; shares compounds with SENP7 block; recombinant SENP6, Z-RLRGG-aminoluciferin luminescence; inhibition, % at 12.5 µM; 6,200 tested, 58% active; AID 488915
SENP7 confirm: human SENP7 inhibition, confirmed | AID 488917 | recombinant SENP7, Z-RLRGG-aminoluciferin luminescence, 40 min | shares compounds with SENP7 block | 6,200 tested, 69% active | inhibition, % at 12.5 µM
Casp3 SENP sel: inhibits human caspase-3 in SENP selectivity test. shares compounds with SENP7 block. purified caspase-3, Z-DEVD-aminoluciferin luminescence, 60 min. inhibition, % at 12.5 µM. 6,200 tested, 60% active;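 active = mean inhibition above about 50%, limit read from the data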;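 note: plate controls were enzyme with DMSO for no effect and wells without caspase-3 for full effect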
Target sequence (P42574 28-227 limits assumed): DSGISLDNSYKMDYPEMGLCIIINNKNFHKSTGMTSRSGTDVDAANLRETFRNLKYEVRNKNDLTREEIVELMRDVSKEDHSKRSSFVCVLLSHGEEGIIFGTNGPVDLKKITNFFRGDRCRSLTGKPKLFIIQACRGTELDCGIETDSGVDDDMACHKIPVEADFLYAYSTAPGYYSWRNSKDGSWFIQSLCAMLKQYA
Luc interf: luminescence interference (SENP counter-screen); Pre-incubated SENP8/Z-RLRGG-aminoluciferin, luciferase luminescence interference; inhibition, % at 12.5 µM; shares compounds with SENP7 block; 6,200 tested, 39% active;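 active = mean inhibition above about 50% when retested at one dose, limit read from the data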;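 note: plate controls were DMSO wells with completed reaction for no effect and substrate without enzyme for full effect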
Starred values were filed as active, the others as inactive; . = no result given. In the library only some 2.9% were active in any assay of this set; here they are far more common.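 Rule for the calls, unless noted: active = mean inhibition above about 50% in the one-dose retest (limit read from the data); inactive = the rest.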

SMILES | SENP6 inh | SENP8 block-1 | SENP8 block-2 | SENP7 block | SENP1 inh | HSP90 refold inh | SENP8 confirm | SENP6 conf | SENP7 confirm | Casp3 SENP sel | Luc interf
Cc1cc(NC(=O)Nc2ccccc2F)ccc1Br | 80* | 20 | 88* | 95* | 1 | 1 | 76* | 92* | 102* | 86* | 64*
O=C(Nc1ccccn1)c1ccc2ccccc2n1 | 90* | 10 | 80* | 89* | -1 | 5 | -4 | 85* | 97* | 86* | 85*
COc1cc(C(=O)N=c2sc3c(C)ccc(OC)c3n2C)cc(OC)c1OC | 24 | -397 | 8 | 77* | 1 | 1 | 7 | 6 | 23 | 0 | -11
CC(C)CN1CCC(=O)N([C@H](COc2ccccc2)c2ccccc2)CC1 | -5 | 12 | -8 | -7 | 1 | 2 | . | . | . | . | .
Cc1ccc(/C=N/Nc2ccc(C(=O)O)cc2)o1 | 92* | -4 | 78* | 71* | 0 | 12 | 65* | 58* | 91* | 85* | 82*
CCOC(=O)C1CCN(C(=O)c2cc3cc4ccc(C)cc4nc3o2)CC1 | 18 | -111 | -1 | 0 | 2 | -2 | . | . | . | . | .
CCn1ccc(C(=O)Nc2ccc(N(C)C(C)=O)cc2)n1 | 8 | 28 | -6 | -2 | 3 | -2 | . | . | . | . | .
Cc1ccc(C)c(S(=O)(=O)/N=C2\C=C(NS(=O)(=O)c3ccccc3)C(=O)c3ccccc32)c1 | 55* | 73* | 36 | 11 | 1 | 0 | 2 | 29 | -2 | 6 | 1
c1ccc(-c2nc3c(ccc4ccccc43)[nH]2)nc1 | 73* | -374 | 67* | 76* | 5 | -3 | 83* | 79* | 95* | 76* | 82*
c1ccc(-c2cnc(-c3cccnc3)o2)cc1 | 0 | -482 | 0 | 4 | 1 | -1 | . | . | . | . | .
Cc1cc(O)c(C(C)C)cc1N=Cc1ccc(N(C)C)cc1 | . | 38 | . | . | 2 | . | . | . | . | . | .
COc1ccc(NC(=S)Nc2cccc3ccccc23)cc1OC | 88* | -376 | 77* | 63* | -23 | 7 | 4 | 11 | 4 | 1 | 3
CN(C)c1ccc(/C=C/C(=O)c2ccc3c(c2)OCO3)cc1 | 91* | -381 | 88* | 88* | -42 | . | 95* | 94* | 101* | 83* | 66*
CSc1ccccc1NC(=O)Nc1ccccc1 | 90* | 12 | 66* | 81* | 2 | -2 | 5 | 82* | 43 | 83* | 83*
COc1ccc2[nH]c3c(c2c1)CCNC3=O | -13 | -451 | 4 | -2 | -2 | . | . | . | . | . | .
Cc1nc(NC(=O)c2csc3ccccc23)sc1C | 69* | -4 | 50* | 77* | 2 | 4 | 17 | 73* | 95* | 51* | 22
CCc1nnc(NC(=O)c2cc(-c3ccccc3)nn2-c2ccccc2)s1 | -19 | 3 | 0 | 99* | 1 | 2 | -20 | -12 | -15 | 1 | -7
CCCCNC(=O)C1(C)CCN1C(=O)c1ccc(C)c(F)c1 (stereo not given) | . | 8 | . | . | 0 | . | . | . | . | . | .
O=c1c(O)c(-c2ccccc2)oc2cc(O)cc(O)c12 | 17 | 36 | 10 | -8 | 9 | . | . | . | . | . | .
COc1ccc(C(=O)N2CCCC(C(=O)O)C2)c2ccccc12 (stereo not given) | 1 | -4 | 4 | -1 | -2 | -1 | . | . | . | . | .
